Assay results: PubChem BioAssay AID488769 (The Scripps Research Institute Molecular Screening Center, 2010)

Molecular target: Nuclear receptor subfamily 5 group A member 2 (Homo sapiens) (UniProt O00482)
Assay: suppression of cytokine-induced LRH-1 target mRNA, cell-based, quantitative PCR, fluorescence (AID 488769)
Details: Huh7 cytokine-induced target gene mRNA, TaqMan qPCR, 18 h, at 10 µM, active compounds read high;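 active means compounds cutting cytokine-driven expression of at least one of three liver inflammation genes by over 25%; inactive means the rest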
Method in brief: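 Material: Huh7 cells, endogenous LRH-1. Benchmarks: DMSO vehicle-treated cells as reference. Evaluation: mean % inhibition of target mRNA. Timing: 18 h compound exposure, then 3 h cytokine stimulation. Detection: TaqMan qPCR of target mRNAs.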

Measured: inhibition

Chain of Nuclear receptor subfamily 5 group A member 2 (Homo sapiens) (O00482 whole entry, looked up): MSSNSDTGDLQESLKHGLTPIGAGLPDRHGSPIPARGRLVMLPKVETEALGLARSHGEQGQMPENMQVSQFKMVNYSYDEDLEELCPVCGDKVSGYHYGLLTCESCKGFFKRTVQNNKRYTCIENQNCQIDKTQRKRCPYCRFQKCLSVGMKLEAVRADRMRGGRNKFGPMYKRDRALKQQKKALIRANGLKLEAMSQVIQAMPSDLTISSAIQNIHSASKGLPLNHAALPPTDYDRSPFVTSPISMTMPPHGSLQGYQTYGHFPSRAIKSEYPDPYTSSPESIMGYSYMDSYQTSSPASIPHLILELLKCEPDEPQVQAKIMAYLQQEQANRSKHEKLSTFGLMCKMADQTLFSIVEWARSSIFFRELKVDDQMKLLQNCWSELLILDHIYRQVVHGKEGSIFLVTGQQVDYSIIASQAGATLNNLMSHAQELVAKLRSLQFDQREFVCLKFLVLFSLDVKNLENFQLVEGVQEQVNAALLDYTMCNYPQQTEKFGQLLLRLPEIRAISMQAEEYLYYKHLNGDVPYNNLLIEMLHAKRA

O=c1cc(N2CCN(c3cccc(C(F)(F)F)c3)CC2)[nH]c(=O)n1C1CCCCC1
active: Haptoglobin 86% | SAA1 93% | SAA4 55%

O=c1cc(N2CCN(c3cccc(Cl)c3)CC2)[nH]c(=O)n1C1CCCCC1
active: Haptoglobin 88% | SAA1 91% | SAA4 55%
